From PubChem
CHRM4 antagonist: human M4 muscarinic receptor antagonists, primary screen, CHO cells, Fluo-8 calcium fluorescence. 360,000 compounds, 0.73% hits. inhibition, % at 3 µM. CHO-hM4 cells, ACh EC80;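 active = inhibition above its plate's cutoff, the mean inhibition of sample wells plus 3 SD, cut at about 27% in these data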;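 note: 0% = acetylcholine EC80 with DMSO and 100% = DMSO without agonist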
CHRM5 antagonist: human M5 muscarinic receptor antagonists, primary screen, CHO cells, Fluo-8 calcium fluorescence | inhibition, % at 3 µM | 360,000 compounds, 0.59% hits | Muscarinic acetylcholine receptor M5 (Homo sapiens), P08912 | CHO-hM5 cells, ACh EC80;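 active = inhibition above a per-plate cutoff, the mean of that plate's test compounds plus 3 SD, cut at about 27% in these data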;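 note: 0% = acetylcholine EC80 with DMSO and 100% = DMSO without agonist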
Target sequence (P08912 whole entry, looked up): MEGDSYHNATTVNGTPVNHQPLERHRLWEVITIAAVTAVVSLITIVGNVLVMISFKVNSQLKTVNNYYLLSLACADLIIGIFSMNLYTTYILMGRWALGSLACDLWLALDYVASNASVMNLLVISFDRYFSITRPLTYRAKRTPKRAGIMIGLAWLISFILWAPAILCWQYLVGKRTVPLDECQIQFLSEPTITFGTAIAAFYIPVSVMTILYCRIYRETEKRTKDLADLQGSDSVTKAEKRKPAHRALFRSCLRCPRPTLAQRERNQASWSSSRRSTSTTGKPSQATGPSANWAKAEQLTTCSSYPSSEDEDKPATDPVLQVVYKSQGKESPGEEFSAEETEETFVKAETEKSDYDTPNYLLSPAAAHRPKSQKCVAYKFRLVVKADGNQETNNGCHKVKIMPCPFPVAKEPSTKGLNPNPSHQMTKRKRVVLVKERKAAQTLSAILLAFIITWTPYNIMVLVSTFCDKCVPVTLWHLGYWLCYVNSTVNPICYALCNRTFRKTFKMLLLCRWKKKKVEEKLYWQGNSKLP
M4 ag: human M4 muscarinic receptor agonists, primary screen, CHO-K1 cells, Fluo-8 calcium fluorescence. Muscarinic acetylcholine receptor M4 (Homo sapiens), P08173. CHO-K1 hM4/Gqi5; vehicle 0%, full acetylcholine response 100%. activation, % at 3 µM. 360,000 compounds, 0.14% hits. AID 624127, 2012;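 active = activation above the run mean over all test wells plus 3 SD, cut at about 32% in these data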;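 note: peak over basal fluorescence ratio per well then scaled between controls; 0% = DMSO wells and 100% = acetylcholine at EC100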
M5 PAM: human M5 muscarinic receptor positive allosteric modulators, primary screen, CHO-K1 cells, Fluo-8 calcium fluorescence | 360,000 compounds, 0.3% hits | activation, % at 3 µM | CHO-K1 hM5, ACh EC20 PAM; 0% = ACh EC20, 100% = ACh EC100 | AID 624038, 2012;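 active = activation above the run cutoff, the mean activation of all test compounds plus 3 SD, cut at about 18% in these data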
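Test system: CHO-K1 hM5 cells / Doses: single-point, 3 µM nominal / Times: Post-acetylcholine fluorescence recording 140 s / Technique: Fluo-8 calcium fluorescence / Measure: Max/basal fluorescence ratio as % of EC20–EC100 ACh window / Benchmarks: low control EC20 acetylcholine (0%), high control EC100 acetylcholine (100%) / Replicates: one well per compound, no replicates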
M4 PAM: human M4 muscarinic receptor positive allosteric modulators, primary screen, CHO-K1 cells, Fluo-8 calcium fluorescence | Muscarinic acetylcholine receptor M4 (Homo sapiens), P08173 | CHO-K1 hM4/Gqi5, ACh EC20; 0% = ACh EC20, 100% = maximal ACh | activation, % at 3 µM | 360,000 compounds, 0.4% hits;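 active = activation above its plate's cutoff, the mean activation of sample wells plus 3 SD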
M5 ag: human M5 muscarinic receptor agonists, primary screen, CHO-K1 cells, Fluo-8 calcium fluorescence; CHO-K1 hM5 cells; 0% DMSO wells, 100% maximal acetylcholine response; activation, % at 3 µM; 360,000 compounds, 0.19% hits; AID 624037, 2012;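 active = activation above the run's mean over test compounds plus 3 SD, cut at about 23% in these data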;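 note: signal is peak over basal fluorescence ratio across the kinetic read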
Starred values were filed as active, the others as inactive. Most compounds without a hit are left out; they make up all but 1.8% or so of the library.

SMILES | CHRM4 antagonist | CHRM5 antagonist | M4 ag | M5 PAM | M4 PAM | M5 ag
C(=NC12CN3CN(CN(C3)C1)C2)c1cccnc1 | 3.4 | -2.9 | 0.7 | 14.2 | 19.3* | -0.3
Cc1ccc(C[n+]2c(-c3ccc(C)cc3)cc(-c3ccc(C)cc3)cc2-c2ccc(C)cc2)cc1 | 21.4 | 37.4* | 19.1 | -29.1 | -3.2 | 2.6
CC1(C)C[C@H]2C=C(C=O)[C@]3(C=O)C[C@]3(C)[C@H]2C1 | 35.2* | -3.4 | 3.1 | 13.2 | -12.8 | 7.9
CCc1ccc(N2C(=O)NC(=O)/C(=C\c3cc(C)n(-c4cc(C(=O)O)cc(C(=O)O)c4)c3C)C2=O)cc1 | -14.3 | -2.5 | 2.2 | 5.7 | 18.4* | -0.9
CNC(=O)Oc1ccccc1C1CCCCC1 | -1.1 | 3.9 | -0.9 | -0.5 | 2.3 | -1.4
CCC(CO)(C(=O)OC1CC2CCC(C1)N2C)c1ccccc1 (stereo not drawn) | 99.6* | 99.2* | 0.6 | -32.8 | -17.3 | -16.3
O=C(c1cccs1)c1cn(Cc2ccccc2Cl)c2ccccc12 | -1.2 | -6.9 | -1.1 | 21.2* | 22.2 | -1.9
COc1ccc(NC2Oc3cc4c(cc3C(c3cc(OC)c(OC)c(OC)c3)C2C)OCO4)cc1 (stereo not drawn) | -14.8 | -11.2 | 0.7 | 19.1* | 12.7 | 3.3
COc1cc(C(=O)OC2C[C@H]3CC[C@@H](C2)N3)ccc1O (stereo partly drawn) | 38.2* | 2.4 | 0.5 | -7.7 | -15.6 | -8.3
Nc1ccccc1-[n+]1c(-c2ccccc2)cc(-c2ccccc2)cc1-c1ccccc1 | 22.5 | 5.2 | -0.4 | -12.4 | -22.0 | -19.6
Cc1ccccc1-[n+]1c(-c2ccccc2)cc(-c2ccccc2)cc1-c1ccccc1 | 78.3* | 41.5* | 8.0 | -40.1 | -15.2 | -9.4
O=C1NC(=O)N(Cc2ccc(F)cc2)C(=O)/C1=C\c1ccoc1 | -10.2 | 12.0 | 7.3 | -12.8 | 0.1 | 25.1*
CC(C)(C)c1nc(NCc2ccc3c(c2)OCO3)c2nnn(Cc3ccccc3Cl)c2n1 | -3.1 | 1.2 | 0.7 | -3.1 | 28.5* | -1.3
O=C(Nc1cc(Cl)cc(Cl)c1)N1Cc2ccccc2-n2nncc2C1 | -7.7 | 7.9 | 3.3 | -5.0 | 4.1 | -1.1
COc1cc(C2c3cc4c(cc3CC3COC(=O)C32)OCO4)cc(OC)c1OC (stereo not drawn) | -8.8 | 1.0 | 0.8 | 5.7 | 3.2 | -0.7
O=C(Nc1cccnc1)c1c(O)c2c(n(Cc3ccccc3)c1=O)CCCC2 | 0.6 | -4.7 | 0.1 | 1.2 | 0.2 | -2.9
O=C1NCN(c2ccccc2)C12CCNCC2 | -5.0 | -1.1 | 0.8 | 0.4 | 9.7 | -3.6
COc1ccc2c(c1)C13CCN4CC5=CCOC6CC(=O)N2C1C6C5CC43 (stereo not drawn) | -6.8 | -0.8 | 1.9 | 0.3 | 5.9 | 1.7
CC1(C)CCCN1CCC(C(N)=O)(c1ccccc1)c1ccccc1 | 97.9* | 99.1* | 0.2 | -35.8 | -10.1 | -10.6
Cc1cc(C)nc(N2Cc3ccccc3C2=N)n1 | 1.0 | 3.7 | 0.0 | 3.9 | -3.9 | -9.0
CCOC(=O)c1ccc(NC(=O)N2CC3CC(C2)c2cccc(=O)n2C3)cc1 (stereo not drawn) | 3.1 | 5.2 | 0.9 | 2.0 | -2.8 | -2.3
CC(C)(C)N1Cc2ccccc2C1=N | -4.9 | -4.0 | 1.0 | 30.9* | -2.2 | -13.0
O=C1CCCN1CC#CCN1CCCC1 | 81.0* | 94.6* | 84.4* | -15.3 | -19.5 | 102.8*
COc1ccc(-c2cc(-c3ccccc3)[n+](C)c(-c3ccccc3)c2)cc1 | 10.4 | 22.9 | 0.5 | -9.7 | -7.8 | -9.9
COc1ccc(C(=O)CC2(CC(=O)c3ccc(OC)cc3)C(=O)N(C)C(=O)N(C)C2=O)cc1 | 6.3 | -4.7 | 0.2 | 3.0 | -2.0 | 0.4
SMILES | CHRM4 antagonist | CHRM5 antagonist | M4 ag | M5 PAM | M4 PAM | M5 ag
CCCNC(=O)c1c(N)n(Cc2ccc3c(c2)OCO3)c2nc3ccccc3nc12 | 3.2 | -7.4 | 0.5 | 6.9 | -2.6 | 4.0
O=C1/C(=C\c2cccnc2)N2CCC1CC2 | -2.3 | 11.2 | 0.9 | 0.5 | -6.5 | -3.7
COc1cc(/C=C/c2nc3ccccc3c(=O)n2-c2ccc(O)cc2)ccc1O | 28.7* | 25.0 | 21.9 | -11.5 | -11.9 | 3.2
COc1ccc(C(=O)C2CCCN(CCc3ccccc3)C2)cc1OC (stereo not drawn) | 7.8 | 3.5 | 1.3 | -6.9 | -11.6 | -3.1
C[n+]1c(-c2ccccc2)cc(CCCCc2cc(-c3ccccc3)[n+](C)c(-c3ccccc3)c2)cc1-c1ccccc1 | 46.5* | 19.8 | 0.5 | -22.9 | -21.1 | -16.3
CN1CCCC1C(O)(c1ccccc1)c1ccccc1 (stereo not drawn) | 1.3 | 7.0 | 1.1 | -20.5 | -2.5 | -6.4
COc1cccc(-n2c(C)nc3ccccc3c2=O)c1 | -7.0 | -3.0 | 0.5 | -5.4 | 27.4* | 0.1
[O-]c1ccccc1-[n+]1c(-c2ccccc2)cc(-c2ccccc2)cc1-c1ccccc1 | 17.0 | 8.1 | 3.9 | -9.5 | -9.2 | -12.0
O=C(Nc1ccc(Cl)c(Cl)c1)c1ccco1 | -1.5 | -1.5 | 1.6 | 12.7 | -3.0 | -0.1
N#Cc1ccccc1Cn1cc(C(=O)c2cccs2)c2ccccc21 | -13.0 | 6.3 | 0.3 | -16.8 | -4.7 | -2.6
OC(CN1CCCCC1)c1c[nH]c2ccccc12 (stereo not drawn) | 86.0* | 24.9 | 0.5 | -14.3 | -18.0 | -5.1
CCOC(=O)c1ccc(NC(=O)N2C[C@@H]3C[C@@H](C2)c2cccc(=O)n2C3)cc1 | 68.8* | 3.1 | 0.2 | -9.4 | -14.2 | -0.5
